Source: PubChem (several laboratories)
Hits are enriched below; roughly 4.9% of the tested compounds scored in any of these assays.
STAT1 activator – STAT1 signaling activators, primary screen, cell-based, HTS, luciferase reporter | activation (% of control), % at 5.5 µM | AID 932, 2007 | actives 2.6% (n = 200,000) | NIH 3T3 STAT1-luciferase reporter, IFN-gamma, luminescence; 100% = IFN-gamma alone, no compound;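 active means activation above the screen-wide mean activation plus 3 SD, cut at about 130% in these data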
NF-kB expr up – activators of NF-kB expression in neurons, primary screen, cell-based, HTS | human neuronal cells, NF-kB reporter expression; active compounds read high | fold change at 12.5 µM | actives 1.6% (n = 190,000) | AID 1239, 2008; in the data active means fold change above about 3.3
STAT1 blocker – STAT1 signaling inhibitors, primary screen, cell-based, HTS, luciferase reporter; NIH 3T3 STAT1-luciferase reporter, IFN-gamma, luminescence; inhibition, % at 5.5 µM; actives 0.35% (n = 200,000); AID 920, 2007;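 active means inhibition above a set limit, the mean inhibition across all tested compounds plus 3 SD, cut at about 34% in these data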
APP 5'UTR act – activators of APP 5'UTR luciferase reporter, primary screen, SH-SY5Y cells; SH-SY5Y APP 5'UTR luciferase reporter, luminescence; zero percent = DMSO vehicle wells; activation, % at 2 µM; actives 1% (n = 190,000);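 active means activation above a set limit, based on mean plus 3 SD of controls, cut at about 140% in these data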
STAT3 act – IL-6 driven STAT3 reporter potentiators, primary screen, U3A cells, luciferase, luminescence, MLSCN library | AID 871, 2007 | actives 0.91% (n = 190,000) | activation (% of control), % at 5.6 µM | IL-6 STAT3-luciferase reporter; 100% = signal with IL-6 EC80 alone;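 active means activation above the screen-wide mean of compound activation plus 3 SD, cut at about 130% in these data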
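Material: STAT1-lacking human U3A cells, STAT3 luciferase reporter | Benchmarks: IL-6-only wells as 100% reference | Probe or stimulus: IL-6 (33 ng/mL) | Timing: Compound 1 h, then IL-6 6 h at 37 °C | Detection: Luminescence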
STAT3 inh-1 – IL-6 driven STAT3 reporter inhibitors, primary screen, U3A cells, luciferase, luminescence, MLSCN library; IL-6 STAT3-luciferase reporter; host cell line lacks STAT1; inhibition, % at 5.5 µM; actives 0.89% (n = 190,000);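 active means inhibition above the mean inhibition across all screened compounds plus 3 SD, cut at about 44% in these data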
STAT3 inh-2 – STAT3 reporter inhibitors, retest of hits, confirmation, U3A cells, luciferase, luminescence; shares compounds with STAT3 inh-1; IL-6 STAT3 luciferase reporter; cell line lacks STAT1; inhibition, % at 5.7 µM; actives 45% (n = 1,200); AID 1265, 2008;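 active means inhibition above the hit cutoff computed for the primary STAT3 screen, cut at about 44% in these data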
NFkB inh STAT3ct – NF-kB reporter inhibitors in human cells, confirmation, counter-screen for STAT3 inhibitor project, cell-based, HEK293T, luciferase, TNF-alpha stimulus; shares compounds with STAT3 inh-1; TNF-alpha induced; inhibition, % at 5.7 µM; actives 36% (n = 1,200); AID 1308, 2008;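 active means inhibition above the mean of solvent-only control wells plus 3 SD, cutoff set per campaign, cut at about 13% in these data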
STAT1 inh STAT3c – STAT1 reporter inhibitors, IFN-gamma induced, confirmation, counter-screen for STAT3 inhibitor project, cell-based, NIH 3T3, luciferase luminescence; inhibition, % at 5.7 µM; actives 27% (n = 1,200); shares compounds with STAT3 inh-1; AID 1317, 2008; NIH 3T3 STAT1-luciferase reporter;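 active means inhibition above the mean plus 3 SD of solvent-only control wells, limit set per screening run, cut at about 16% in these data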
Of the large screens only hits and unclear results are named; the others gave an inactive call (follow-up assays come after a bar, where shown).

Cc1ccccc1OCCNC(=O)c1ccc2ccccc2n1	STAT1 activator 140.9, APP 5'UTR act 146.3
COCCn1c(-c2ccc(Cl)cc2)cnc1SCC(=O)NCCc1ccc(OC)c(OC)c1	none
CCOC(=O)c1c(C)[nH]c(C(=O)COC(=O)CNC(=O)c2ccccc2Cl)c1C	STAT1 activator 132
c1ccc(-n2nnc3c(N4CCOCC4)ncnc32)cc1	APP 5'UTR act 148, STAT3 inh-1 81 | STAT3 inh-2 inactive | NFkB inh STAT3ct inactive | STAT1 inh STAT3c inactive
O=C(Nc1cccn2ncnc12)c1ccc(Cl)cc1Cl	none
CCN1CCN(C(=S)c2ccc(-c3ccccc3)cc2)CC1	STAT3 inh-1 47 | STAT3 inh-2 inactive | NFkB inh STAT3ct inactive | STAT1 inh STAT3c inactive
CCC(=O)Nc1cc2nn(-c3ccc(C)cc3)nc2cc1C	STAT3 inh-1 82 | STAT3 inh-2 51 | NFkB inh STAT3ct 14 | STAT1 inh STAT3c inactive
O=C(O)COc1ccc(-c2nccc(-c3ccccn3)n2)cc1	STAT3 inh-1 47 | STAT3 inh-2 inactive | NFkB inh STAT3ct 15 | STAT1 inh STAT3c inactive
CC(C)COc1ccc(-c2nnc(-c3ccco3)o2)cc1	NF-kB expr up 4.3, APP 5'UTR act 187, STAT3 inh-1 63 | STAT3 inh-2 inactive | NFkB inh STAT3ct inactive | STAT1 inh STAT3c inactive
CC(C)Nc1ncnc2c1cnn2-c1ccc(Cl)cc1	APP 5'UTR act 155, STAT3 inh-1 55 | STAT3 inh-2 inactive | NFkB inh STAT3ct inactive | STAT1 inh STAT3c inactive
Cc1ccc(S(=O)(=O)Nc2cccc(-c3ccc4nnc(C)n4n3)c2)s1	none
CCOC(=O)c1[nH]c(C)c(C(=O)Nc2ccc3c(c2)OCCO3)c1C	none
Cc1cc(C(=O)CSc2nc(N)cc(=O)[nH]2)c(C)n1CCc1ccc(F)cc1	STAT3 inh-1 46 | STAT3 inh-2 inactive | NFkB inh STAT3ct inactive | STAT1 inh STAT3c inactive
FC(F)(F)c1cnc(-c2cnc(-c3ccccn3)nc2)c(Cl)c1	STAT3 inh-1 48 | STAT3 inh-2 inactive | NFkB inh STAT3ct inactive | STAT1 inh STAT3c inactive
COC(=O)c1ccc(NC(=O)Nc2ccc3c(c2)nc(C)n3C)cc1	none
Cc1ccc(C2CC(c3cccs3)=NN2S(=O)(=O)c2ccc(C)cc2)cc1 (stereo unspecified)	none
COc1ccc(-c2cn3nc4c(nc3n2)CCCC4)cc1	STAT3 inh-1 70.2 | STAT3 inh-2 inactive | NFkB inh STAT3ct inactive | STAT1 inh STAT3c inactive
CC(=O)c1ccc(OC(=O)CCc2nc3ccccc3s2)cc1	none
COc1ccc(/C=C(\C#N)C(=O)C(C)(C)n2cncn2)cc1	none
Cc1nnc(N2CCOCC2)c2nn(-c3ccccc3)c(C)c12	none
Cc1cc(C)c2nc(NC(=O)c3ccc(OCC4CCCO4)cc3)sc2c1 (stereo unspecified)	STAT3 inh-1 47 | STAT3 inh-2 inactive | NFkB inh STAT3ct inactive | STAT1 inh STAT3c inactive
COc1ccc(-c2nc3ccc([N+](=O)[O-])cc3o2)cc1	APP 5'UTR act 149.7
Cn1cc([N+](=O)[O-])c(C(=O)Nc2nc(-c3ccc(Cl)cc3)cs2)n1	STAT3 inh-1 60 | STAT3 inh-2 inactive | NFkB inh STAT3ct 18 | STAT1 inh STAT3c inactive
O=C(Nc1ccc2c(c1)OCCO2)c1ccco1	none
Cn1c(CN2CCCCC2)nc2cc(NC(=O)c3ccc(Cl)cc3)ccc21	STAT3 inh-1 69.5 | STAT3 inh-2 69.8 | NFkB inh STAT3ct 22.7 | STAT1 inh STAT3c inactive
O=C(/C=C/c1ccccc1)C1C(=O)c2ccccc2C1=O	none
Cc1ccc(-c2nc(NC(=O)c3nn(C)cc3[N+](=O)[O-])sc2C)cc1C	STAT3 inh-1 49 | STAT3 inh-2 inactive | NFkB inh STAT3ct 17 | STAT1 inh STAT3c inactive
CN=c1scc(-c2ccccc2F)n1/N=C(\C)c1cccnc1	STAT1 activator 131.8, NF-kB expr up 5.97, APP 5'UTR act 186.4
Cc1ccc(S(=O)(=O)NCc2ccncc2)cc1C	STAT3 inh-1 74 | STAT3 inh-2 76 | NFkB inh STAT3ct 26 | STAT1 inh STAT3c 17
Cc1csc(SCC(=O)c2c(N)n(CC(C)C)c(=O)n(C)c2=O)n1	STAT3 inh-1 48.8 | STAT3 inh-2 48.8 | NFkB inh STAT3ct inactive | STAT1 inh STAT3c 19.8
COc1ccc(-c2nn(C)c(=O)c3ccccc23)cc1NC(=O)COc1ccc(C)cc1	STAT3 inh-1 65 | STAT3 inh-2 49 | NFkB inh STAT3ct inactive | STAT1 inh STAT3c inactive
O=C(c1ccccc1)c1cnc(-c2ccccc2)s1	STAT1 activator 130, NF-kB expr up 9.9, APP 5'UTR act 157, STAT3 inh-1 52 | STAT3 inh-2 inactive | NFkB inh STAT3ct inactive | STAT1 inh STAT3c inactive
C1=C(CCNc2ncnc3c2[nH]c2ccccc23)CCCC1	STAT3 inh-1 83 | STAT3 inh-2 78 | NFkB inh STAT3ct 41 | STAT1 inh STAT3c 32
c1ccc(C2=NNC(=NC3CC3)SC2)cc1	STAT3 inh-1 74.3 | STAT3 inh-2 inactive | NFkB inh STAT3ct inactive | STAT1 inh STAT3c inactive
COc1ccc2nc3ccccc3nc2c1	STAT1 activator 144
Cc1ccc(-c2nc(NC(=O)c3nn(C)cc3[N+](=O)[O-])sc2C)cc1	STAT1 blocker 36, STAT3 inh-1 54 | STAT3 inh-2 inactive | NFkB inh STAT3ct 15 | STAT1 inh STAT3c inactive
COc1cccc(N2CCN(c3c4c(nc5ncnn35)CCC4)CC2)c1	STAT3 inh-1 56 | STAT3 inh-2 43 | NFkB inh STAT3ct inactive | STAT1 inh STAT3c 17
Cc1occc1C(=O)Nc1nccs1	none
COc1ccc(CN2CCNC(=O)C2CC(=O)N(C)Cc2nccn2C)cc1OC (stereo unspecified)	none
